Published values from different studies.

Compound	host	sample	route	dose	notes	quantity	value
OC[C@H]1O[C@@H](c2ccc(Cl)c(Cc3ccc(O[C@H]4CCOC4)cc3)c2)[C@H](O)[C@@H](O)[C@@H]1O	CD-1 mouse	plasma	intravenous	5 mg/kg		AUC	1450 ng·h/mL
COC(=O)CN(CCCc1ccccc1)CC(=O)N[C@@H](Cc1c[nH]cn1)c1nc(C)no1	male C57BL/6 mouse	plasma	intraperitoneal	30 mg/kg		AUC	200 ng·h/mL
CCc1cc(OC)c2nccc(N3CCc4c(cc(Cn5ccnc5)cc4-c4cn(C)nc4C(F)(F)F)C3=O)c2c1	male CD-1 mouse	plasma	intravenous	3 mg/kg		AUC(0-inf)	3330 ng·h/mL
Cc1nc(-c2cnc(NC(C)C)n(C)c2=O)ccc1Oc1ccnc(-c2cnn(C)c2)c1	female mouse	plasma	oral	30 mg/kg	single dose	AUC(0-t)	179000 ng·h/mL
CC[C@H](C)[C@@H]1NC(=O)[C@@](C)(NC(=O)[C@H](CCCNC(=N)N)NC(=O)[C@H](CC(C)C)NC(=O)[C@@H](NC(=O)[C@H](CCC(N)=O)NC(=O)[C@H](CC(C)C)NC(C)=O)[C@@H](C)O)CCCC=CCCC[C@@](C)(C(=O)N[C@@H](CC(C)C)C(=O)N[C@@H](Cc2ccc3ccccc3c2)C(N)=O)NC(=O)[C@H](CCCNC(=N)N)NC(=O)[C@H](CCC(N)=O)NC1=O	male BALB/c mouse	plasma	intravenous	5 mg/kg		AUC	76 µM·h
CCN1CCN(Cc2cc(NC(=O)c3ccc(C)c(-c4ccc5nc(NC(=O)C6CC6)cn5n4)c3)cc(C(F)(F)F)c2)CC1	Swiss mouse	plasma	intraperitoneal	3 mg/kg		AUC	1070 ng·h/mL
COc1ccc2nccc(N3CCc4c(cc(Cn5ccnc5)cc4-c4cn(C)nc4C(F)(F)F)C3=O)c2c1	male CD-1 mouse	plasma	intravenous	3 mg/kg		AUC(0-inf)	1840 ng·h/mL
CC(C)(O)c1cn(-c2ccc(-c3ccc(CO)c(S(C)(=O)=O)c3)cc2)c(Cc2ccccc2Cl)n1	male C57BL/6 mouse	serum	oral	10 mg/kg		AUC	13 µM·h
CC(C)(C)c1ccc(O)c(CN(Cc2cc(C(C)(C)C)ccc2O)C2CCC(NC(N)=O)CC2)c1 (centres unmarked)	male C57BL/6 mouse	plasma	oral	10 mg/kg	single dose	AUC(0-inf)	6620 ng·h/mL
CC(C)(O)c1cn(-c2ccc(-c3cc(F)c(CO)c(S(C)(=O)=O)c3)cc2F)c(C(C)(C)c2c(Cl)cccc2Cl)n1	male C57BL/6 mouse	serum	oral	10 mg/kg		AUC	7.4 µM·h
CC(C)Oc1c(NC(=O)c2ccc(NC(=O)[C@H](CC(N)=O)NC(=O)c3ccc(NC(=O)c4ccc(C#N)cc4)cc3)cc2)ccc(C(=O)Nc2ccc(C(=O)O)cc2)c1O	male CD-1 mouse	plasma	subcutaneous	5 mg/kg	single dose	AUC	517 ng·h/mL
Cc1noc([C@H](Cc2c[nH]cn2)NC(=O)CN(CCCc2ccccc2)CC(=O)O)n1	male C57BL/6 mouse	plasma	intraperitoneal	30 mg/kg		AUC	1900 ng·h/mL
Cc1ccc2cncc(N3CCc4c(cc(Cn5ccnc5)cc4-c4cn(C)nc4C(F)(F)F)C3=O)c2c1	male CD-1 mouse	plasma	oral	50 mg/kg		AUC(0-inf)	36300 ng·h/mL
NC[C@@H]1O[C@H](O[C@H]2[C@@H](O)[C@H](O[C@@H]3[C@@H](O)[C@H](N)C[C@H](N)[C@H]3O[C@H]3O[C@H](CO)[C@@H](O)[C@H](O)[C@H]3N)O[C@@H]2CO)[C@H](N)[C@@H](O)[C@@H]1O	male BALB/c mouse	plasma	intravenous	15 mg/kg		AUC	30600 ng·h/mL
